Experimental data gathered from unrelated publications.
Matrix: Caco-2

C[C@]12C[C@@H](O)[C@H]3[C@@H](CC[C@]4(O)C[C@@H](O)C[C@@H](O)[C@]34CO)[C@@]1(O)CC[C@@H]2c1cn(Cc2ccccc2)nn1  Papp B→A (40 min; pH 6.5): 0.14 ×10⁻⁶ cm/s
COc1cc2c(c(OC)c1OC)-c1ccc(OC)c(=O)cc1[C@@H](NC(C)=O)CC2  Papp B→A: 4.9 ×10⁻⁶ cm/s
COc1ccc2c(c1)[C@]13CCCC[C@@H]1[C@H](C2)N(C)CC3  Papp A→B (10 µM; pH 6.5): 34.9 ×10⁻⁶ cm/s
C=C(CCC=C(C)C)[C@H]1CC[C@]2(C)[C@@H]1[C@H](O)C[C@@H]1[C@@]3(C)C[C@@H](O)[C@H](O[C@@H]4O[C@H](CO)[C@@H](O)[C@H](O)[C@H]4O[C@@H]4O[C@H](CO)[C@@H](O)[C@H](O)[C@H]4O)C(C)(C)[C@@H]3CC[C@]12C  Papp (1 mg/mL; pH 7.4): 3.56 ×10⁻⁶ cm/s
CC[C@@]1(O)C(=O)OCc2c1cc1n(c2=O)Cc2cc3ccccc3nc2-1  Papp B→A (105 min): ~3.5 ×10⁻⁶ cm/s
CC(C)NCC(O)COc1cccc2ccccc12 (centres unmarked)  Papp A→B (1 h; pH 7.4): 21.8 ×10⁻⁶ cm/s
C=CCc1ccc(O)c(-c2cc(CC=C)ccc2O)c1  Papp A→B (0.05 mg/mL; 4 h; pH 7.4): 9 ×10⁻⁶ cm/s
C[C@H]1O[C@@H](O[C@H]2[C@@H](O)C[C@H](O[C@H]3[C@@H](O)C[C@H](O[C@H]4CC[C@@]5(C)[C@H](CC[C@@H]6[C@@H]5C[C@@H](O)[C@]5(C)[C@@H](C7=CC(=O)OC7)CC[C@]65O)C4)O[C@@H]3C)O[C@@H]2C)C[C@H](O)[C@@H]1O  Papp B→A (10 µM; 1 h; pH 7.4): 22.8 ×10⁻⁶ cm/s
C/N=c1\nc(-c2ccccc2)n(-c2ccccc2)s1  Papp B→A (20 µM; 95 min): 37.4 ×10⁻⁶ cm/s
N=c1c2c(-c3ccccc3)c(-c3ccccc3)n(Cc3ccccc3)c2ncn1[C@H]1CC[C@H](O)CC1  Papp B→A (3 µM; 2 h; pH 7.4): 2 ×10⁻⁶ cm/s
O=C(CCCN1CCC2(CC1)C(=O)NCN2c1ccccc1)N(CC1CCCCC1)c1ccccc1  Papp B→A: 6.8 ×10⁻⁶ cm/s
